The species entered for one data set is Sus scrofa. The experiment in a line: Pseudo first order rate constant to release model amine drug after esterase catalyzed hydrolysis at an enzyme concentration of 1 unit/mL. In outline: (§1)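 Porcine liver esterase (PLE), about 1 unit/mL, incubated with the model prodrug in 0.05 M phosphate buffer at pH 7.4 and 37 ± 0.5 °C. Amine release was followed by UV. The pseudo-first-order rate constant (kobs, min⁻¹) and the half-life (min) are reported.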

Data set [1] is described as follows: Compound was evaluated for the half life. Type of data set: ADME. In outline:
as §1

The half-life is the time needed for the level to fall by half in the phase considered. A low value points to fast loss.

On to `CCN(CC)C(=O)/C=C\c1c(C)cc(C)cc1OC(C)=O`, for which the K obs x10e2 in the data set filed under Sus scrofa came to 3.7 min⁻¹. Moreover, the half-life in data set [1] came to 18.8 min.
In turn, `CC(=O)Oc1cc(C)cc(C)c1/C=C\C(=O)N(C)Cc1ccccc1` had a K obs x10e2 in the data set filed under Sus scrofa of 11 min⁻¹. In data set [1], this compound returned a half-life of 6.3 min.
In the same order, the values of `CCN(CC)C(=O)/C=C\c1ccccc1OC(C)=O` are 0.37 min⁻¹ and 188 min.
The like results for `CCN(CC)C(=O)/C=C\c1c(C)ccc(C)c1OC(C)=O` were, in that order, 6.1 min⁻¹ and 11.4 min.
The like results for `CC(=O)Oc1c(C)ccc(C)c1/C=C\C(=O)N(C)Cc1ccccc1` were, in that order, 14.4 min⁻¹ and 4.8 min.
In the case of `CC(=O)Oc1ccccc1/C=C\C(=O)N(C)Cc1ccccc1`, the K obs x10e2 in the data set filed under Sus scrofa worked out at 2.13 min⁻¹. This compound came in with a half-life in data set [1] of 32.5 min.

Values taken from ChEMBL document CHEMBL1131767, “Substituted coumarins as esterase-sensitive prodrug moieties with improved release rates” (Bioorg Med Chem Lett, 1999).
